According to ChEMBL document CHEMBL1156338 (J Med Chem, 2010):

Legend:
[1] = system: Blood; experiment: Inhibition of IL-8 production in TNFalpha challenged human whole blood after 16 to 18 hrs; assay type: functional, tissue-based
Outline: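 Heparinized blood from healthy nonmedicated donors, 50% final in RPMI 1640 with 10% human AB serum. Ten-point compound titration preincubated 1 h at 37 C, 5% CO2, then TNF-alpha 1 nM final added for 16-18 h. Plasma IL-8 measured by electrochemiluminescent antibody sandwich assay; IC50 is the mean of at least three independent dose-response curves.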

[2] = molecular target: T1, Mitogen-activated protein kinase 14 (Homo sapiens, UniProt Q16539); experiment: Inhibition of human recombinant p38alpha-mediated […] phosphorylation after 1 hr by HTRF assay
T1 sequence (Q16539 whole entry): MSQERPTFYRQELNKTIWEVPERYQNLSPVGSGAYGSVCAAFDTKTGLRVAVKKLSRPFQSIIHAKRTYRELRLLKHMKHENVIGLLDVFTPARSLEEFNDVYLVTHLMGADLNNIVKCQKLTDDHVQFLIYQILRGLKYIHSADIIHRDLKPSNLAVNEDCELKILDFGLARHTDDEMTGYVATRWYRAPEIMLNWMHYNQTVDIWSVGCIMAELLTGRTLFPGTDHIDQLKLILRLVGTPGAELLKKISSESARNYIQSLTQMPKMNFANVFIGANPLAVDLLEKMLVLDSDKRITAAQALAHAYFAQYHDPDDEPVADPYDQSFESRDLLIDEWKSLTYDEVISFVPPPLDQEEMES

[3] = system: THP-1; experiment: Inhibition of LPS-induced TNFalpha production in human THP1 cells after 3 hrs; assay type: functional, cell-based
Outline: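 THP-1 cells at 1.5 x 10^6/mL in RPMI 1640, 10% heat-inactivated FBS, NEAA, 30 μM βME. 3-fold serial compound dilutions in DMSO, then LPS stimulation for 3 h at 37 C, 5% CO2. Secreted TNF-alpha read by electrochemiluminescent immunoassay; percent of DMSO control; IC50 is the mean of at least three independent curves.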

[4] = Volume of distribution at steady state in Sprague-Dawley rat at 2 mg/kg, iv; assay type: ADME, organism-based; design: dose 2 mg/kg, route intravenous; conditions: in vivo, read-out: Vdss
[5] = Oral bioavailability in Sprague-Dawley rat at 2 mg/kg; assay type: ADME, organism-based; conditions: in vivo
[6] = Clearance in Sprague-Dawley rat at 2 mg/kg, iv; assay type: ADME, organism-based; design: dose 2 mg/kg, route intravenous; conditions: in vivo
[7] = AUC (0 to infinity) in Sprague-Dawley rat at 2 mg/kg, po; assay type: ADME, organism-based; design: time infinity, dose 2 mg/kg, route oral; conditions: plasma
[8] = Half life in Sprague-Dawley rat at 2 mg/kg, iv; assay type: ADME, organism-based; design: dose 2 mg/kg, route intravenous; conditions: in vivo
[9] = molecular target: T2, Nuclear receptor subfamily 1 group I member 2 (Homo sapiens, UniProt O75469); experiment: Transactivation of human PXR expressed in HepG2 cells after 24 hrs by luciferase reporter gene assay; assay type: cell-based; conditions: hepg2, 24 h
T2 sequence (O75469 whole entry): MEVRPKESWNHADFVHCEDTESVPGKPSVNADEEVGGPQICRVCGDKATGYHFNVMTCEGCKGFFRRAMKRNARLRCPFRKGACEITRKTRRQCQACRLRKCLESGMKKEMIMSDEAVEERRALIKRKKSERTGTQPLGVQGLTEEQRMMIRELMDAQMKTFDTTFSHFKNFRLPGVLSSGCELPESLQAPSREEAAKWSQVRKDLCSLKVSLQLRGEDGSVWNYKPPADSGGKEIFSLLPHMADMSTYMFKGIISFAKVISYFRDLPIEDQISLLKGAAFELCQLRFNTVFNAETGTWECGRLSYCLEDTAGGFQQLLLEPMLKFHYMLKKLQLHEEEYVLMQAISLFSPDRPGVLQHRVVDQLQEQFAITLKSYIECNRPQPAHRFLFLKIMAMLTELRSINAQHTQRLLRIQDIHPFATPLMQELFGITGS
Outline: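 HepG2 cells transfected with a CYP3A4-promoter luciferase reporter and human PXR cDNA. Compound added from DMSO stocks to final 2 and 10 μM in buffer and incubated 24 h. Luciferase activity read by chemiluminescence and reported as percent of the rifampin (10 μM) positive control.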

[10] = molecular target: Cytochrome P450 3A4 (Homo sapiens, UniProt P08684); experiment: Inhibition of CYP3A4; assay type: ADME
Chain of Cytochrome P450 3A4 (P08684 whole entry): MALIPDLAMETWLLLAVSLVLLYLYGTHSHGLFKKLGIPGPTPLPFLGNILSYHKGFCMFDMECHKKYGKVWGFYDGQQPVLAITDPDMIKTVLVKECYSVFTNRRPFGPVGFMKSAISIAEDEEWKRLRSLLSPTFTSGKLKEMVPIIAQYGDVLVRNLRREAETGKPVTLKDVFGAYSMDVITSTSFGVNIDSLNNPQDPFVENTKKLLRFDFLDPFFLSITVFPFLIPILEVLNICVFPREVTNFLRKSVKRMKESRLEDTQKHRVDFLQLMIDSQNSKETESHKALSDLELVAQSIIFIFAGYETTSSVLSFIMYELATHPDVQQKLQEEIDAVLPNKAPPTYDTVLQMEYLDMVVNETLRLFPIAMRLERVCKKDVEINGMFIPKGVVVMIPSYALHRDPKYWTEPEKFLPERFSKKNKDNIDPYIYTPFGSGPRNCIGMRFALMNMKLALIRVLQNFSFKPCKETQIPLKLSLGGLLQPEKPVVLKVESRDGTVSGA

[11] = Plasma protein binding in human by ultrafiltration method; assay type: ADME, cell-free; conditions: read-out: PPB (converted)
[12] = Plasma protein binding in rat by ultrafiltration method; assay type: ADME, cell-free; conditions: read-out: PPB (converted)
[13] = molecular target: Mast/stem cell growth factor receptor Kit (Homo sapiens, UniProt P10721); experiment: Binding affinity to c-Kit by scintillation proximity assay
Chain of Mast/stem cell growth factor receptor Kit (P10721 whole entry): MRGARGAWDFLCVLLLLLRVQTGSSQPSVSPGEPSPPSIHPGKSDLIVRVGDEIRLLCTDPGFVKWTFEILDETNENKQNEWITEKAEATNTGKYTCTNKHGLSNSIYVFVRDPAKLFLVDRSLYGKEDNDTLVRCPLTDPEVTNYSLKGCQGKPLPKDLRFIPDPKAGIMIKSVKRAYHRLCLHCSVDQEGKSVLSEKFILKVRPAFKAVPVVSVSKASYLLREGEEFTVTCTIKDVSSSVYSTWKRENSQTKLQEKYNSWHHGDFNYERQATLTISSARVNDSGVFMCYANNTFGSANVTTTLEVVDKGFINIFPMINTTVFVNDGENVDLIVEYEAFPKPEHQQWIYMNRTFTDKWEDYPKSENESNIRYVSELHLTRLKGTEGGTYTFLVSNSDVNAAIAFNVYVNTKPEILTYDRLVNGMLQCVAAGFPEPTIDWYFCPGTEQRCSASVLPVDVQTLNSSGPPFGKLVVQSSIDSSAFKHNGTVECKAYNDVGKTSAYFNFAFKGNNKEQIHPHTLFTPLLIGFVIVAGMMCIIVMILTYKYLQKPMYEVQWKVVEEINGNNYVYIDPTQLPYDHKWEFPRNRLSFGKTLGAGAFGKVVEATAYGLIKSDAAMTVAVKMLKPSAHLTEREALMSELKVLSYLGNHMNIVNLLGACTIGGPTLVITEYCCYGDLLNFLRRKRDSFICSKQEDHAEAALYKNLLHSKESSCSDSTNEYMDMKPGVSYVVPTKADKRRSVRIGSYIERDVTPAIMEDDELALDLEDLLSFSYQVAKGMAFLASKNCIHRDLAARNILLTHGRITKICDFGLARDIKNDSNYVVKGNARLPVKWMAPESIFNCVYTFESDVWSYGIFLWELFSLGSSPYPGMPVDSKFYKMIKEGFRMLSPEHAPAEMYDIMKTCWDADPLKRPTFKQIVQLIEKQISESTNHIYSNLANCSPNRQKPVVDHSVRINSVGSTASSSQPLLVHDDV

[14] = molecular target: T1, Mitogen-activated protein kinase 14; experiment: Binding affinity to p38alpha by scintillation proximity assay
[15] = molecular target: Vascular endothelial growth factor receptor 2 (Homo sapiens, UniProt P35968); experiment: Binding affinity to Kdr by scintillation proximity assay
Chain of Vascular endothelial growth factor receptor 2 (P35968 whole entry): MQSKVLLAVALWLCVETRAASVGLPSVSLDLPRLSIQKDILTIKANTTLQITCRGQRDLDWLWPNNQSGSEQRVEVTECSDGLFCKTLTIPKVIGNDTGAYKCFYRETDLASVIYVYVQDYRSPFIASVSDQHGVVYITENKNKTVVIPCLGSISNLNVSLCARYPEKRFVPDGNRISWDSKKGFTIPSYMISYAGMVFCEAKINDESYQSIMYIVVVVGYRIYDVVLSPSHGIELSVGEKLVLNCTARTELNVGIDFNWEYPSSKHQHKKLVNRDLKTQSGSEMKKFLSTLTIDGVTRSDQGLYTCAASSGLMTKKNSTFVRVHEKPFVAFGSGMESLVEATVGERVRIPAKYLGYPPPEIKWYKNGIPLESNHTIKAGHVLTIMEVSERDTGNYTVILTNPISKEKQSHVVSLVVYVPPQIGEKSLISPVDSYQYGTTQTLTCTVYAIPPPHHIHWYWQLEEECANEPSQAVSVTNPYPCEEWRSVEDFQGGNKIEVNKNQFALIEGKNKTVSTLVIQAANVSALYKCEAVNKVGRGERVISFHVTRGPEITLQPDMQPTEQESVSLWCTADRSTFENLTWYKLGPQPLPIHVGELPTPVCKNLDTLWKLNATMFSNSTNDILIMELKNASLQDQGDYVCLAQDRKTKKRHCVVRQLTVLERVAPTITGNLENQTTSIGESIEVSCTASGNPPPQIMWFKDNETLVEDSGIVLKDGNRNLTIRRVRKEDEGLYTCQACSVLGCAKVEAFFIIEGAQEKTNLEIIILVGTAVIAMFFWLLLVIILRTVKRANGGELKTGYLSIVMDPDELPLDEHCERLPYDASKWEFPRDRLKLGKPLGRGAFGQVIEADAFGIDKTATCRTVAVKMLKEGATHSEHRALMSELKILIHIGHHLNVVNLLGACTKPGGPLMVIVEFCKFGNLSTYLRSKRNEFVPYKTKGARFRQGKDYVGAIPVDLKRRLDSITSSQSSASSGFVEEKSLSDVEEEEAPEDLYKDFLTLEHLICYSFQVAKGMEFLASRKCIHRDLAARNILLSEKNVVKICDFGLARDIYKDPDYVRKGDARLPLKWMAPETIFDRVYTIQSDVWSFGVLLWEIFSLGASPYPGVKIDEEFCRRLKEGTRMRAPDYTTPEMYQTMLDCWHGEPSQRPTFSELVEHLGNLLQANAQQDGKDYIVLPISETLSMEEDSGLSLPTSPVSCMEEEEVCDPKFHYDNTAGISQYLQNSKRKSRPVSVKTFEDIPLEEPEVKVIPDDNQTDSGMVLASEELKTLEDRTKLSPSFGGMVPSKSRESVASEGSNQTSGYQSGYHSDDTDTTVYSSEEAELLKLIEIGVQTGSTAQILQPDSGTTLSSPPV

[16] = molecular target: Tyrosine-protein kinase Lck (Homo sapiens, UniProt P06239); experiment: Binding affinity to Lck by scintillation proximity assay
Chain of Tyrosine-protein kinase Lck (P06239 whole entry): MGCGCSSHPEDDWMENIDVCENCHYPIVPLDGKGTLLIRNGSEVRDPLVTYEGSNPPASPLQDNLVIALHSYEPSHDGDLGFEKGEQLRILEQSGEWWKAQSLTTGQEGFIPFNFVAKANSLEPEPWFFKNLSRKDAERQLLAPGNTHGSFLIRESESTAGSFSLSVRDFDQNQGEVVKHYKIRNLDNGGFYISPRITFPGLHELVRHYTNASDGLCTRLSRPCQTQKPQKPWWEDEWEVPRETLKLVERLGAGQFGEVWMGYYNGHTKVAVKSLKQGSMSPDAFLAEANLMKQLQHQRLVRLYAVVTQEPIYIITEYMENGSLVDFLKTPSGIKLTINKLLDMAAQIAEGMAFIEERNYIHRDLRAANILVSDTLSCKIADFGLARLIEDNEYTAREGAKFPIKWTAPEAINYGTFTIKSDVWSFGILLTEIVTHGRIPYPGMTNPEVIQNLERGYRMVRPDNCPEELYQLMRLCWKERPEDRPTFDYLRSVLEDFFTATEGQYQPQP

[17] = in vitro; conditions: human, Caco-2
[18] = in vitro; conditions: human, Caco-2; remark: listed apart in the source
[19] = Homo sapiens, Blood, read-out: IC50
[20] = Homo sapiens, THP-1, 3 h, read-out: IC50

Row | Structure (SMILES) | IC50 [1, 19] | Ki [2] | IC50 [3, 20] | Vd [4] | bioavailability [5] | clearance [6] | AUC(0-inf) [7] | half-life [8] | further results
1 | Cc1ccc(C(=O)NC2(C)CC2)cc1-c1cc2cnn(-c3c(F)cccc3F)c2n(C)c1=O | 11 nM | 1.7 nM | 2.7 nM | – | – | – | – | – | –
2 | CNc1noc2c(-c3cc4cnn(-c5c(F)cccc5F)c4n(C)c3=O)c(C)ccc12 | – | 2 nM | – | 1.89 L/kg | 27% | 17.6 mL/min/kg | 515 ng·h/mL | 3.5 h | IC50 [1]: 5.4 nM; IC50 ([3]; thp-1): 1.2 nM
3 | Cc1ccc(C(=O)O)cc1-c1cc2cnn(-c3c(F)cccc3F)c2n(C)c1=O | > 2500 nM | 458 nM | 631 nM | – | – | – | – | – | –
4 | Cc1ccc(C(=O)NC2CC2)cc1-c1cc2cnn(-c3cc(F)ccc3F)c2n(C)c1=O | 3.7 nM | 1.9 nM | 1.6 nM | 0.955 L/kg | 10% | 4.12 mL/min/kg | 782 ng·h/mL | 2.2 h | –
5 | CCn1c(=O)c(-c2cc(C(=O)NC3CC3)ccc2C)cc2cnn(-c3ccc(F)cc3F)c21 | 2.4 nM | 0.6 nM | 0.5 nM | – | – | – | – | – | Activity [9]: Not Active; IC50 [10]: 1600 nM
6 | Cc1ccc(C(=O)Nc2ccon2)cc1-c1cc2cnn(-c3c(F)cccc3F)c2n(C)c1=O | 1.5 nM | 1 nM | 0.3 nM | – | – | – | – | – | –
7 | Cn1c(=O)c(-c2cc(C(=O)NC3CC3)ccc2Cl)cc2cnn(-c3c(F)cccc3F)c21 | – | – | 0.9 nM | 1.47 L/kg | 73% | 2.75 mL/min/kg | 8860 ng·h/mL | 6.3 h | fraction unbound [11]: 0.038; fraction unbound [12]: 0.032
8 | Cc1ccc(C(=O)NC2CC2)cc1-c1ccc2c(-c3ccccc3F)nncc2c1 | – | – | – | – | – | – | – | – | Kd [13]: 2.4 nM; Kd [14]: 0.05 nM; Kd [15]: 320 nM; Kd [16]: 530 nM
9 | Cc1ccc(C(=O)NC2CC2)cc1-c1cc2cnn(-c3ccccc3F)c2n(C)c1=O | – | – | – | – | – | – | – | – | Kd [13]: 1700 nM; Kd [14]: 0.18 nM; Kd [15]: 40000 nM; Kd [16]: 40000 nM
10 | Cc1c(F)cc(C(=O)NC2CC2)cc1-c1cc2cnn(-c3c(F)cccc3F)c2n(C)c1=O | 1.7 nM | 0.8 nM | 0.4 nM | – | – | – | – | – | –
11 | Cc1ccc(C(=O)NC2CC2)cc1-c1cc2cnn(-c3ccccc3C)c2n(C)c1=O | 12.1 nM | 1.9 nM | 4 nM | – | – | – | – | – | –
12 | Cc1ccc(C(=O)NC2CC2)cc1-c1cc2c(C)nn(-c3c(F)cccc3F)c2n(C)c1=O | 40 nM | 8 nM | 2.7 nM | – | – | – | – | – | –
13 | Cc1ccc(C(=O)NC2CC2)cc1-c1cc2cnn(-c3ccc(F)cc3F)c2n(C)c1=O | 3.9 nM | – | 1.5 nM | 1.69 L/kg | 73% | 2.88 mL/min/kg | 5120 ng·h/mL | 7.7 h | fraction unbound [11]: 0.07; Kd [13]: 13000 nM; Kd [15]: 40000 nM; Papp A→B [17]: 20 ×10⁻⁶ cm/s; fraction unbound [12]: 0.075; Kd [16]: 40000 nM; Papp B→A [18]: 29 ×10⁻⁶ cm/s
14 | Cc1ccc(C(N)=O)cc1-c1cc2cnn(-c3c(F)cccc3F)c2n(C)c1=O | 6.4 nM | 1.5 nM | 3.9 nM | 1.1 L/kg | 37% | 5.2 mL/min/kg | 2390 ng·h/mL | 2.4 h | –
15 | Cc1ccc(C(=O)NC2CC2)cc1-c1cc2cnn(-c3ccccc3Cl)c2n(C)c1=O | 8.7 nM | 0.9 nM | 1.1 nM | – | – | – | – | – | –
16 | Cc1ccc(C(=O)NC2CC2)cc1-c1cc2cnn(-c3ncccc3C(F)(F)F)c2n(C)c1=O | 24 nM | 2.3 nM | 14.4 nM | – | – | – | – | – | –
